From ChEMBL document CHEMBL4052594, “Discovery of Pyrrolidine-Containing GPR40 Agonists: Stereochemistry Effects a Change in Binding Mode” (J Med Chem, 2017)

Tests used:
[1] = target: T1, Free fatty acid receptor 1 (Homo sapiens, UniProt O14842); assay: Binding affinity to human GPR40 expressed in HEK293 cell membranes after 1 hr by radioligand displacement based scintillation counting method
How it was run: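 Binding of human GPR40 measured as Ki against a radioligand. Mean of at least two runs. Displacement of the label appears as a negative slope and potentiation as a positive one.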

[2] = target: Free fatty acid receptor 1 (Mus musculus, UniProt Q76JU9); assay: Agonist activity at mouse GPR40 expressed in CHO-A12 cells assessed as increase in intracellular calcium flux measured for 100 secs by FLIPR assay; assay type: functional, cell-based
Chain of Free fatty acid receptor 1 (Mus musculus, UniProt Q76JU9) (Q76JU9 whole entry): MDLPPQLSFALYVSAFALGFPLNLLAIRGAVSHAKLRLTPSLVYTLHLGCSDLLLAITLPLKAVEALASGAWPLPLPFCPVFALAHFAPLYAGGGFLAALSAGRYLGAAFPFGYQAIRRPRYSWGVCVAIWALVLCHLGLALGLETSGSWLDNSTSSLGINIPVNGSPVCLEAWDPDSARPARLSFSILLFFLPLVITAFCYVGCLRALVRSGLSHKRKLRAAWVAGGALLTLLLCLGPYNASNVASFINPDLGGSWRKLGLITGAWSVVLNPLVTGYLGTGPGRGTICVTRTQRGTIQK

[3] = target: T1, Free fatty acid receptor 1; assay: Agonist activity at human GPR40 expressed in CHO-A12 cells assessed as increase in intracellular calcium flux measured for 100 secs by FLIPR assay; assay type: functional, cell-based
[4] = target: Free fatty acid receptor 1 (Mus musculus) (UniProt Q76JU9); assay: Intrinsic activity at mouse GPR40 expressed in CHO-A12 cells assessed as increase in intracellular calcium flux at 8.3 uM measured for 100 secs by FLIPR assay […]; assay type: functional, cell-based
Chain of Free fatty acid receptor 1 (Mus musculus) (Q76JU9 whole entry, the tested form may be a part): as the sequence (Q76JU9 whole entry) above

[5] = target: T2, Peroxisome proliferator-activated receptor gamma (Homo sapiens, UniProt P37231); assay: Transactivation of human Gal4 fused PPARgamma-LBD expressed in HEK293 cells after 18 hrs by luciferase reporter gene assay; assay type: cell-based
T2 sequence (P37231 whole entry): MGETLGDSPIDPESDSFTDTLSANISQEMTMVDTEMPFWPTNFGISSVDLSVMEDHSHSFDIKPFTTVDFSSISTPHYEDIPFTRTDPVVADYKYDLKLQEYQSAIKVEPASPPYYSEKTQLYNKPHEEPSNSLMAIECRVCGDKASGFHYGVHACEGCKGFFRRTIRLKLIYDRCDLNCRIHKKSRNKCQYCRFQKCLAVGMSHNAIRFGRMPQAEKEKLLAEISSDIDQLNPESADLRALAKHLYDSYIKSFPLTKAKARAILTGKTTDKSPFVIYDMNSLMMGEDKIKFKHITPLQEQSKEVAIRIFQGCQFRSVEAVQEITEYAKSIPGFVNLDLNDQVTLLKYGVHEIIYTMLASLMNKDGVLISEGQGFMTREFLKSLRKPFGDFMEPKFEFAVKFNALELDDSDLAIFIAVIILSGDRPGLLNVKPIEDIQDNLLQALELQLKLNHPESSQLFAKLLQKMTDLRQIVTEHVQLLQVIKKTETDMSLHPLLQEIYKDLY
How it was run: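 Gal4 gene reporter transactivation assay for PPARγ; EC50 and Ymax reported.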

PPARgamma = target: T3, PPARgamma (Homo sapiens, UniProt P37231); assay: Transactivation of human Gal4 fused PPARgamma-LBD expressed in HEK293 cells at 4.8 uM after 18 hrs by luciferase reporter gene assay relative to […]; assay type: cell-based; details: HEK293 cells expressing Gal4-fused human PPARgamma-LBD
T3 sequence (P37231 whole entry): T2 sequence (P37231 whole entry)

T1 sequence (O14842 whole entry): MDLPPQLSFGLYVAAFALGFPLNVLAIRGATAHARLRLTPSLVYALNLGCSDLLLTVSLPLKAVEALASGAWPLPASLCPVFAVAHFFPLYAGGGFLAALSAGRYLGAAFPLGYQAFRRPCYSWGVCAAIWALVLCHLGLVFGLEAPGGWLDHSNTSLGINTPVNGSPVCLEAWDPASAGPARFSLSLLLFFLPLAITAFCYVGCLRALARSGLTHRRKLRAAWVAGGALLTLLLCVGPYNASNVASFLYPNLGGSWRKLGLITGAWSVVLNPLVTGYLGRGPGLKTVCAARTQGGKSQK

SMILES | Ki [1] | EC50 [2] | EC50 [3] | Intrinsic activity [4] | Activity ([5]; human, hek293, 18 h) | Emax at 18 h, 4.8 µM (PPARgamma) | EC50 [5]
Cc1ccccc1C(=O)c1ccc(N2CCC[C@H]2CC(=O)O)cc1 | > 33 µM | > 33 µM | 4.6 µM | – | – | – | –
Cc1ccccc1S(=O)(=O)c1ccc(N2CCC[C@H]2CC(=O)O)cc1 | – | > 33 µM | > 33 µM | – | – | – | –
O=C(O)C[C@@H]1C[C@H](C(F)(F)F)CN1c1ccc(Oc2ccccc2C(F)(F)F)cc1 | – | 1.3 µM | 0.31 µM | 42% | – | – | –
O=C(O)CC1CCCCN1c1ccc(OCc2ccc(Cl)cc2Cl)cc1 (single isomer, unassigned; enantiomer 2) | – | > 33 µM | > 17 µM | – | – | – | –
O=C(O)C[C@@H]1CCCN1c1ccc(Oc2ccc(Cl)cc2)cc1 | – | > 33 µM | 0.29 µM | – | – | – | –
O=C(O)CC1CCCCN1c1ccc(OCc2ccc(Cl)cc2Cl)cc1 (single isomer, unassigned; enantiomer 1) | – | > 33 µM | > 33 µM | – | – | – | –
O=C(O)C[C@@H]1CCCN1c1ccc(OCc2ccc(Cl)cc2Cl)cn1 | – | > 33 µM | 0.22 µM | – | – | – | –
Cc1cc(OCc2ccc(Cl)cc2Cl)ccc1N1CCC[C@H]1CC(=O)O | – | 14 µM | 8.9 µM | 70% | – | – | –
COc1ccc(F)c(-c2cccc(Oc3ccc(N4CCC[C@H]4CC(=O)O)cc3)c2C)c1 | – | 3 µM | 0.31 µM | 83% | – | – | –
Cc1cc(OCc2ccccc2)ccc1Oc1ccc(N2C[C@@H](C(F)(F)F)C[C@H]2CC(=O)O)cc1 | 0.01 µM | 1.5 µM | 0.12 µM | 34% | – | – | –
COc1ccc(F)c(-c2ccc(Cc3ccc(N4C[C@@H](C(F)(F)F)C[C@@H]4CC(=O)O)cc3)c(C)c2)c1 | – | 0.053 µM | 0.15 µM | 210% | – | – | –
CO[C@H]1C[C@@H](CC(=O)O)N(c2ccc(Oc3ccccc3C)cc2)C1 | 9 µM | 0.96 µM | – | 76% | – | – | –
O=C(O)C[C@H]1CCN1c1ccc(OCc2ccc(Cl)cc2Cl)cc1 | – | > 17 µM | 13 µM | – | – | – | –
O=C(O)C[C@@H]1CCCN1c1ccc(Oc2cccc(Cl)c2)cc1 | – | > 16 µM | 0.68 µM | – | – | – | –
O=C(O)CC1CCN(c2ccc(OCc3ccc(Cl)cc3Cl)cc2)C1 (stereo not given) | – | > 33 µM | > 33 µM | – | – | – | –
Cc1ccccc1Cc1ccc(N2C[C@@H](C)C[C@H]2CC(=O)O)cc1 | 0.36 µM | 1.1 µM | 0.14 µM | 43% | – | – | –
Cc1cccc(C)c1Oc1ccc(N2C[C@@H](C(F)(F)F)C[C@H]2CC(=O)O)cc1 | – | 0.27 µM | 0.082 µM | 36% | – | – | –
O=C(O)C[C@H]1CCCN1c1ccc(OCc2ccc(Cl)cc2Cl)cc1 | – | > 17 µM | 0.88 µM | – | – | – | –
Cc1cccc(Oc2ccc(N3CCC[C@H]3CC(=O)O)cc2)c1 | – | 2.4 µM | 0.26 µM | 83% | – | – | –
Cc1ccccc1Cc1ccc(N2CC[C@H](c3ccccc3)[C@H]2CC(=O)O)cc1 | – | > 33 µM | 11 µM | – | – | – | –
Cc1ccccc1Sc1ccc(N2CCC[C@H]2CC(=O)O)cc1 | – | > 17 µM | 0.57 µM | – | – | – | –
Cc1ccccc1COc1ccc(N2CCC[C@H]2CC(=O)O)cc1C | – | > 33 µM | > 33 µM | – | – | – | –
O=C(O)C[C@@H]1CCCN1c1ccc(Oc2ccccc2F)cc1 | 1.3 µM | 6.9 µM | 0.15 µM | 50% | – | – | –
Cc1ccccc1Cc1ccc(N2[C@H](CC(=O)O)CC[C@@H]2C)cc1 | – | > 33 µM | 6.2 µM | – | – | – | –
Cc1ccccc1Cc1ccc(N2C[C@@H](C(F)(F)F)C[C@H]2CC(=O)O)cc1 | 0.073 µM | 0.71 µM | 0.067 µM | 54% | – | – | –
CC(C)(C)c1ccccc1Oc1ccc(N2CCC[C@H]2CC(=O)O)cc1 | – | > 17 µM | 6.5 µM | – | – | – | –

SMILES | Ki [1] | EC50 [2] | EC50 [3] | Intrinsic activity [4] | Activity ([5]; human, hek293, 18 h) | Emax at 18 h, 4.8 µM (PPARgamma) | EC50 [5]
Cc1cccc(Oc2ccc(N3C[C@@H](C(F)(F)F)C[C@H]3CC(=O)O)cc2)c1C | 0.06 µM | 0.5 µM | 0.11 µM | 100% | – | – | –
COc1ccc(Oc2ccc(N3C[C@@H](C(F)(F)F)C[C@H]3CC(=O)O)cc2)c(C)c1 | 0.039 µM | 0.17 µM | – | 41% | – | – | –
O=C(O)C[C@@H]1CCCN1c1ccc(Oc2ccc(Cl)cc2Cl)cc1 | – | 3.2 µM | 0.36 µM | 120% | – | – | –
COc1ccc(F)c(-c2ccc(Cc3ccc(N4CCC[C@H]4CC(=O)O)cc3)c(C)c2)c1 | 0.31 µM | 1.9 µM | 0.22 µM | 160% | – | – | –
Cc1ccccc1Cc1ccc(N2CCC[C@H]2CC(=O)O)cc1 | 1.3 µM | > 33 µM | 0.15 µM | – | Not Active | – | –
CCOc1ccccc1Oc1ccc(N2CCC[C@H]2CC(=O)O)cc1 | – | > 33 µM | 1.7 µM | – | – | – | –
Cc1ccccc1Cc1ccc(N2CC[C@H](C)[C@H]2CC(=O)O)cc1 | 0.31 µM | 1.9 µM | 0.12 µM | 27% | – | – | –
O=C(O)C1CC(=O)N(c2ccc(OCc3ccc(Cl)cc3Cl)cc2)C1 (stereo not given) | – | > 33 µM | 5 µM | – | – | – | –
O=C(O)C[C@@H]1CCCN1c1ccc(Oc2ccccc2)cc1 | 6.5 µM | > 16 µM | 0.56 µM | – | – | – | –
O=C(O)C[C@@H]1CCN1c1ccc(OCc2ccc(Cl)cc2Cl)cc1 | – | 0.44 µM | 0.26 µM | 88% | – | – | –
O=C(O)CC1CCCCCN1c1ccc(OCc2ccc(Cl)cc2Cl)cc1 (single isomer, unassigned; enantiomer 2) | – | > 33 µM | 11 µM | – | – | – | –
Cc1ccccc1Cc1ccc(N2CCC[C@@]2(C)CC(=O)O)cc1 | 23 µM | > 33 µM | > 33 µM | – | – | – | –
Cc1ccccc1COc1ccc(N2CCC[C@H]2CC(=O)O)cn1 | 1.8 µM | > 33 µM | 0.45 µM | – | – | – | –
Cc1ccc(Oc2ccc(N3CCC[C@H]3CC(=O)O)cc2)cc1 | – | > 33 µM | 0.49 µM | – | – | – | –
O=C(O)C[C@@H]1CCCN1c1ccc(Oc2ccccc2-c2ccccc2)cc1 | – | 1.3 µM | 3.5 µM | 72% | – | – | –
O=C(O)CC1CCCCCN1c1ccc(OCc2ccc(Cl)cc2Cl)cc1 (single isomer, unassigned; enantiomer 1) | – | > 16 µM | 6.4 µM | – | – | – | –
Cc1ccccc1Cc1ccc(N2C[C@@H](F)C[C@H]2CC(=O)O)cc1 | 0.18 µM | > 33 µM | 0.074 µM | – | – | – | –
Cc1c(Cl)cccc1Oc1ccc(N2C[C@@H](C(F)(F)F)C[C@H]2CC(=O)O)cc1 | 0.013 µM | 0.43 µM | 0.082 µM | 50% | – | – | –
CN(C)c1cccc(Oc2ccc(N3CCC[C@H]3CC(=O)O)cc2)c1 | – | > 33 µM | 1.3 µM | – | – | – | –
COc1ccc(Oc2ccc(N3CCC[C@H]3CC(=O)O)cc2)cc1 | – | > 33 µM | 0.52 µM | – | – | – | –
Cc1ccccc1[S+]([O-])c1ccc(N2CCC[C@H]2CC(=O)O)cc1 (mixture of isomers) | – | > 33 µM | > 33 µM | – | – | – | –
COc1ccc(F)c(-c2ccc(Cc3ccc(N4C[C@H](C(F)(F)F)C[C@H]4CC(=O)O)cc3)c(C)c2)c1 | – | 1.1 µM | 1.7 µM | 140% | – | – | –
Cc1ccccc1Cc1ccc(N2C[C@@H](c3ccccc3)C[C@H]2CC(=O)O)cc1 | > 25 µM | > 33 µM | > 17 µM | – | – | – | –
O=C(O)C[C@@H]1C[C@H](C(F)(F)F)CN1c1ccc(Oc2ccccc2OC(F)(F)F)cc1 | – | 0.74 µM | 0.17 µM | 44% | – | – | –
Cc1ccccc1Oc1ccc(N2CCC[C@H]2CC(=O)O)cc1 | 4.4 µM | 5.6 µM | 0.074 µM | 69% | – | 27% | 32 µM
O=C(O)C1CCN(c2ccc(OCc3ccc(Cl)cc3Cl)cc2)C1 (stereo not given) | – | > 16 µM | 2.1 µM | – | – | – | –
